# Sampled rows, rich in hits. Any-hit rate of the full collection: about 1.8%.
# DNMT1 inh: human DNMT1 methyltransferase inhibitors, primary screen, biochemical, molecular beacon, fluorescence, HinP1I cleavage, uHTS; DNA (cytosine-5)-methyltransferase 1 (Homo sapiens), P26358; inhibition (reported as % activation of signal), % at 10 µM; 360,000 tested, 0.83% active; in the data active means inhibition above about 50%
# Scp1 inh: Scp-1 phosphatase inhibitors, primary screen, biochemical, colorimetric, uHTS; Recombinant Scp1, phosphopeptide, malachite green phosphate absorbance; inhibition, % at 20 µM; 340,000 tested, 0.88% active;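 active means inhibition above about 50% at 20 µM, limit read from the data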;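 further: plate controls were DMSO wells with enzyme for no effect and wells lacking enzyme for full effect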
# Target sequence (Q9GZU7 76-261 limits assumed): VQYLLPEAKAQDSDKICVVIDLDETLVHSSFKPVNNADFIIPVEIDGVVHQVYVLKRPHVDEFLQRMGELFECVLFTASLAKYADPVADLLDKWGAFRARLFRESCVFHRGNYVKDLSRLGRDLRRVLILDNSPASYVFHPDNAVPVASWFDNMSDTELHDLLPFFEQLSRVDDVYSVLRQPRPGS
#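 Incubation: 45 min enzyme reaction at room temperature / System: truncated SCP-1 phosphatase (76-261aa) / Reagent: Phospho 17-mer peptide substrate / Buffer or medium: Acidic Tris acetate buffer with magnesium and detergent / Signal: absorbance at 630 nm / Doses: one concentration, 20 µM, with 1.0% DMSO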
# SUMO1-SIM PPI: modulators of SUMO1 protein-protein interactions, primary screen, biochemical, uHTS. AID 602429, 2012. 360,000 tested, 0.33% active. Small ubiquitin-related modifier 1 (Homo sapiens), P63165. SUMO1 binding to a labelled peptide, TR-FRET, 1 h. inhibition, % at 20 µM; in the data active means inhibition above about 37%
# Target sequence (P63165 whole entry, looked up): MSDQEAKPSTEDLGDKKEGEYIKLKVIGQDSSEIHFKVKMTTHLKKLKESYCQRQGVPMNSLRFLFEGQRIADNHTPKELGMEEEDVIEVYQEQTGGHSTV
# LMPTP block: LMPTP phosphatase inhibitors, primary screen, biochemical, fluorescence intensity, uHTS; Low molecular weight phosphotyrosine protein phosphatase (Homo sapiens), P24666; recombinant LMPTP-A, OMFP fluorogenic substrate; inhibition, % at 20 µM; 360,000 tested, 0.22% active;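 active means compounds that cut the enzyme signal by at least half of the control window in the single-dose screen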;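 further: plate controls were DMSO wells with enzyme plus substrate for no effect and substrate without enzyme for full effect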
# Target sequence (P24666 whole entry, looked up): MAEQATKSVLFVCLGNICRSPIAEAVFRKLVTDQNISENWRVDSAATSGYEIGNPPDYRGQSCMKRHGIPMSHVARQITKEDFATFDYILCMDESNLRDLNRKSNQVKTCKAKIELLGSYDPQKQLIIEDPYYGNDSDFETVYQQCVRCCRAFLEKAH
#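 Assay system: LMPTP-A phosphatase enzyme | Input: 0.625 nM enzyme | Also added: Fluorogenic phosphatase substrate OMFP at 400 µM final | Compound dosing: One test concentration per compound, 20 µM, with 3% DMSO overall | Schedule: 50 min enzyme reaction at room temperature, protected from light | Signal: Fluorescence intensity | Benchmarks: no-enzyme and uninhibited controls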
# STEP block: STEP phosphatase inhibitors, primary screen, biochemical, fluorescence intensity, uHTS | inhibition, % at 20 µM | AID 588621, 2011 | Tyrosine-protein phosphatase non-receptor type 5 (Homo sapiens), P54829 | recombinant STEP, OMFP fluorogenic substrate | 360,000 tested, 0.25% active;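 active means inhibition at 20 µM, scaled per plate between control wells, above about 37%, limit read from the data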;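 further: 0% = DMSO with enzyme and substrate and 100% = substrate only without enzyme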
#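 Assay system: isolated STEP enzyme / Timing: 20 min at room temperature, dark / Doses: 20 µM, 1% DMSO / Technique: fluorescence intensity, excitation 480 nm, emission 540 nm / Reagent: fluorogenic phosphatase substrate OMFP at 25 µM final / Measure: percent inhibition scaled to no-enzyme and uninhibited-enzyme controls, plate-pattern corrected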
# Scp-1 conf: Scp-1 phosphatase inhibitors, retest, confirmation, biochemical, colorimetric, single concentration. shares compounds with Scp1 inh. recombinant SCP-1 catalytic domain, phosphate release, malachite green absorbance. inhibition, % at 20 µM. 2,500 tested, 61% active. AID 540281, 2011;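 further: plate controls were DMSO with enzyme for no effect and buffer wells lacking enzyme for full effect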
# Scp-1 MG ctr: colorimetric readout interference by compounds, confirmation, artefact control for Scp-1 inhibitor project, biochemical, single concentration; shares compounds with Scp1 inh; Colorimetric interference counterscreen, malachite green absorbance 630 nm; apparent inhibition (interference), % at 20 µM; 2,500 tested, under 10 active; AID 540313, 2011;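 further: compounds added after enzyme reaction finished so only phosphate colour detection is probed; plate controls were DMSO wells with completed Scp-1 reaction for no effect and substrate wells lacking enzyme for full effect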
# Scp1 DSF: Scp-1 binding by thermal shift, confirmation, orthogonal assay for Scp-1 inhibitor project, biophysical, differential scanning fluorimetry | AID 540329, 2011 | Recombinant SCP1, Sypro Orange thermal shift Tm | 1,500 tested, 25% active | thermal shift relative to vanadate control, % at 40 µM | shares compounds with Scp1 inh;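 active means substances whose mean melting-temperature shift, as a percentage of the reference inhibitor's shift, reaches about 5.3%, limit read from the data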;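 further: 0% = Tm of DMSO wells and 100% = Tm with sodium orthovanadate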
# DNMT1 inh conf: DNMT1 methyltransferase inhibitor retest, confirmation, biochemical, molecular beacon, fluorescence, single concentration | shares compounds with DNMT1 inh | DNMT1 molecular beacon HinP1I cleavage | inhibition, % at 10 µM | 2,300 tested, 8% active | AID 602385, 2012;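 active means average inhibition of at least 30% in the single-concentration confirmation test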
# Beacon interf: shows spectral interference in the DNMT1 beacon assay; AID 602387; DNMT1 molecular beacon spectral interference counterscreen, fluorescence 485/520; activation (fluorescence interference), % at 10 µM; shares compounds with DNMT1 inh; 2,300 tested, 1% active;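 active means activation of at least 30% at 10 µM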;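 further: DNMT1 catalytic domain with a HinP1I cleavage step and a FAM/dabcyl DNA beacon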
# STEP inh conf: STEP phosphatase inhibitor hit confirmation, biochemical, fluorescence intensity, single concentration | shares compounds with STEP block | recombinant STEP, OMFP fluorogenic substrate | inhibition, % at 20 µM | 520 tested, 32% active | AID 623866, 2012; call rule not given here;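 further: 0% = enzyme with substrate plus DMSO and 100% = substrate without enzyme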
# * hit, by the source's call; . = not tested or not shown.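 How the source made its calls, unless noted: active means inhibition of at least 30% at 20 µM; inactive means the rest.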
SMILES,DNMT1 inh,Scp1 inh,SUMO1-SIM PPI,LMPTP block,STEP block,Scp-1 conf,Scp-1 MG ctr,Scp1 DSF,STEP inh conf,others
O=C(/C=C/c1ccc(Cl)cc1)NC(=S)Nc1ccc(C(=O)O)cc1,2.0,96.5*,-6.5,67.4*,92.4*,88.0*,-7.9,-1.5,50.1*,
O=C1NN(c2cccc(Br)c2)C(=O)/C1=C\c1ccc(N2CCOCC2)cc1,65.2*,51.6*,33.3,66.2*,82.5*,48.5*,2.0,3.9,72.5*,DNMT1 inh conf=-0.1;Beacon interf=1.7
CC1CC(C)CN(C(=O)CSc2ncnc3sccc23)C1 (centres undefined),-1.0,-1.7,0.9,-1.0,-0.9,.,.,.,.,
COc1ccc(NC(=O)c2cc3c([nH]c4ccccc43)c(C)n2)cc1,-2.7,-0.8,5.2,-0.5,-0.1,.,.,.,.,
CCOc1ccc(C(=O)Nc2ccc(NC(=O)c3ccccc3)c(C)c2)cc1[N+](=O)[O-],29.1,77.8*,11.0,5.2,43.5*,59.5*,-18.3,-19.1,-6.4,
O=C(NNC(=O)c1cc2cc3ccccc3nc2s1)c1ccc(F)cc1,11.5,104.6*,-5.4,32.0,97.3*,67.5*,-13.4,-4.1,3.6,
NC(=O)COc1ccc(/C=N\NC(=O)c2ccc(-c3ccccc3)cc2)cc1,40.8,86.1*,0.9,38.0,85.0*,56.3*,-9.5,-32.5,2.2,
Clc1ccc2c(SCC3CO3)c3ccccc3nc2c1 (centres undefined),28.8,101.3*,30.7,20.5,61.7*,-1.0,-4.9,.,13.1,
COc1ccc(CCNC(=O)c2cccc(Br)c2)cc1OC,6.1,-1.2,5.8,-1.0,1.1,.,.,.,.,
COc1ccccc1C(=O)NNC1CC(=O)N(c2ccc3c(c2)OCCO3)C1=O (centres undefined),0.2,-4.4,-0.6,-0.8,-2.6,-21.5,-15.9,.,.,
COC(=O)c1ccccc1NC1=C/C(=N\S(=O)(=O)c2cccs2)c2ccccc2C1=O,45.1,-16.2,-1.7,6.7,3.6,.,.,.,.,
Cc1cccc(N2CCN(C(=O)CN3C(=O)NC(C)(C)C3=O)CC2)c1C,0.3,-7.4,-2.6,-1.5,-3.0,.,.,.,.,
O=C(c1ccc([N+](=O)[O-])cc1)c1cc2ccc(O)cc2oc1=O,1.1,72.2*,-28.7,22.1,53.1*,55.0*,-4.6,5.7*,0.4,
COC(=O)COc1ccc2oc(=O)cc(-c3cc4cccc(OC)c4o3)c2c1,44.2,75.5*,40.1*,60.7*,75.1*,55.9*,-27.4,-20.7,10.4,
